# High-throughput results as filed in PubChem.
# Shown are actives, neighbours in structure and some others; about 1.4% of the full set was active somewhere.
# PvdQ inh: P. aeruginosa PvdQ acylase inhibitors, primary screen, biochemical, fluorescence, plate reader and imaging, single point. PvdQ acylase [Pseudomonas aeruginosa LESB58]. purified PvdQ acylase. inhibition, % at 10 µM. 340,000 tested, 0.063% active. AID 488965, 2010; in the data active means inhibition above about 30%, passing the limit was not always enough
# CAL PDZ FP-1: untagged CAL PDZ binding inhibitors, primary screen, biochemical, fluorescence polarization, HTS | Golgi-associated PDZ and coiled-coil motif-containing protein (Homo sapiens), Q9HD26 | inhibition, % at 24.9 µM | 300,000 tested, 0.92% active | purified CAL PDZ, TMR-peptide fluorescence polarization, 1 h | AID 602252, 2012;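 active means mean inhibition of at least 30% with at least half of replicates also reaching 30%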
# DYRK1A inh: rat Dyrk1A kinase inhibitors, primary screen, biochemical, single point, plate reader; Dual specificity tyrosine-phosphorylation-regulated kinase 1A (Rattus norvegicus), Q63470; AID 504441, 2011; ADP-Glo luminescence, NFATc1 peptide; inhibition, % at 12.5 µM; 310,000 tested, 0.43% active; in the data active means inhibition above about 50%
# CAL PDZ FP-2: CAL PDZ peptide-binding inhibitors, primary screen, biochemical, fluorescence polarization, Cer-tagged CAL PDZ, HTS; Golgi-associated PDZ and coiled-coil motif-containing protein (Homo sapiens), Q9HD26; purified CAL PDZ, TMR-peptide fluorescence polarization, 1 h; inhibition, % at 20 µM; 330,000 tested, 0.02% active; AID 504414, 2011;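 active means highest replicate inhibition of at least 40%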
#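 Assay system – tagged CAL PDZ protein CerCALP, purified · Timing – 1 h at RT · Compound – single point, 20 µM · Measured by – fluorescence polarization from S- and P-plane intensities, G-factor corrected · Evaluation – inhibition from polarization loss · Probe or stimulus – TMR reporter peptide T*-PRC34 · Buffer or medium – pH 7.4 phosphate-saline buffer, reducing agent, detergent, IgG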
# CDK5 inh: inhibitors of human CDK5/p35 kinase, primary screen, biochemical, single concentration | Cyclin-dependent kinase 5 (Homo sapiens) + Cyclin-dependent kinase 5 activator 1 (Homo … | Recombinant CDK5/p35, ADP-Glo luminescence, 60 min | inhibition, % at 10 µM | 330,000 tested, 0.01% active;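 active means highest replicate inhibition of at least 50% and at least 75% of replicates reaching 50%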
# Target sequence (Q00535 whole entry, looked up): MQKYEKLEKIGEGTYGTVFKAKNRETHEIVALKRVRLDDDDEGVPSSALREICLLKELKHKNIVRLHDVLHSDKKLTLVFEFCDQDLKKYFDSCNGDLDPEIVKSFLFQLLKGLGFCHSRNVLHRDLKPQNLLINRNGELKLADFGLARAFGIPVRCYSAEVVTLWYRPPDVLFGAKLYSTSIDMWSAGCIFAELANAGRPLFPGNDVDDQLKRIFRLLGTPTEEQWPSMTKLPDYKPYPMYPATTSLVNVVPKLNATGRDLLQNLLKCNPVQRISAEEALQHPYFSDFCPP
# Target sequence (Q15078 whole entry, looked up): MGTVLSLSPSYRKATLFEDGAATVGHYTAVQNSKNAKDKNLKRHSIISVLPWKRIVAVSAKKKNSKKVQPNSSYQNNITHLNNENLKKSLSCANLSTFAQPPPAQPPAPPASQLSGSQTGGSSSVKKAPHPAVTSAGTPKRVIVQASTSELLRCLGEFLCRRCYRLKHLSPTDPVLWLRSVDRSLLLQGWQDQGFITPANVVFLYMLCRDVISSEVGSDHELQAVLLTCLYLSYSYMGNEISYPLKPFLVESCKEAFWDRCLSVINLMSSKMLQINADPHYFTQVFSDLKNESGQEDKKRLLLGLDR
# Tb MetRS inh: T. brucei MetRS inhibitors, primary screen, biochemical, luminescence; inhibition, % at 11.9 µM; purified T. brucei MetRS, ATP depletion, Kinase-Glo luminescence; 360,000 tested, 0.4% active;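 active means inhibition above a per-plate cutoff of the control wells' mean inhibition plus 3 SD, cut at about 5.5% in these data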
#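 Material: T. brucei methionyl-tRNA synthetase, purified; reagent: substrates ATP, L-methionine and bulk Escherichia coli tRNA; dosing: 11.9 µM single point; timing: 15 min plus 2 h at 25 °C; detection: luminescence of leftover ATP; evaluation: % inhibition; control set: DMSO-only wells as low control; replicates: singlicate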
# A number is an active result; 0 = inactive; - = no result given; + = active, no number.
SMILES,PvdQ inh,CAL PDZ FP-1,DYRK1A inh,CAL PDZ FP-2,CDK5 inh,Tb MetRS inh
CN(C)S(=O)(=O)c1ccc(NC(=O)CN2CCCCCC2)cc1,0,133,0,0,0,0
CN(CC(=O)Nc1ccc(F)cc1)C(=O)c1cn(-c2ccccc2)nc1-c1cccs1,0,31,-,0,0,0
Cn1cccc1C(C#N)(CC#N)c1cccc(F)c1C#N (stereo unspecified),0,0,-,0,0,0
CC(C)c1ccc(NC2CCCN(C(=O)c3ccnn3C)C2)cc1 (stereo unspecified),0,55,0,0,0,0
Cc1cc(C)n2c(NCc3ccccc3)c(-c3cc4ccccc4o3)nc2n1,-,-,-,-,-,0
O=C(NNc1ccccc1)/C(=C\c1cccnc1)NC(=O)c1ccccc1,0,73.1,0,0,0,0
NC(Cc1ccccc1)c1csc(Nc2nccc(C(F)(F)F)n2)n1 (stereo unspecified),-,-,-,-,-,0
Cc1cc(NC(=O)Nc2cccc(Cl)c2)no1,-,-,-,-,-,0
Fc1cccc(Cc2c(-c3ccco3)nc3c4ccccc4ccn23)c1,-,-,-,-,-,0
Cc1nc(-c2ccc(NC(=O)Cc3ccccc3)cc2)cs1,0,66,0,-,0,0
O=C(NNC(=O)C1CCC1)c1ccc(Br)cc1,0,50,0,0,0,0
CCCCN1CC(N2CCN(CCN(C)C)CC2)CS1(=O)=O (stereo unspecified),-,-,-,-,-,0
COc1cc(/C=N/Nc2nc(C)cc(C)n2)cc(OC)c1OC,0,75.5,0,0,0,0
CCOC(=O)CSC1=NC(=O)/C(=C/c2ccc(Br)cc2)S1,0,0,-,0,0,0
CCCCNC(=O)C1C(c2ccccc2)=Nc2ccccc2N1C(=O)c1ccc(C)cc1 (stereo unspecified),-,-,-,-,-,0
CCOC(=O)Cc1nc2ccccc2n(CC#N)c1=O,0,76,0,0,0,0
N#C/C(=C/c1cccc(O)c1)C(=O)NCc1ccc(Cl)cc1,0,0,0,0,0,0
C=CCN(c1ccc(F)cc1)S(=O)(=O)c1cc(C(=O)OCC(=O)N(C)C2CCS(=O)(=O)C2)ccc1Cl (stereo unspecified),0,39.5,0,0,0,0
COc1ccc(CN2CCCC(C(=O)c3cccc(OC(C)C)c3)C2)cc1Cn1cccn1 (stereo unspecified),33,0,0,0,0,0
Cc1cc(Nc2ccccc2Cl)nc(-c2ccccc2O)n1,0,57,0,-,0,0
CCOCCc1nnc(NC(=O)C2CC(=O)N(CCc3ccc(F)cc3)C2)s1 (stereo unspecified),0,58.7,0,0,0,0
Cc1nn2c3ccccc3nc2c2ccccc12,0,-,0,42.5,0,0
O=c1[nH]c(=S)[nH]c2c1C(c1ccc(Br)cc1)c1c([nH]c(=S)[nH]c1=O)O2,0,31.0,0,-,-,0
O=C1NC[C@H](Cc2ccccc2)N(C[C@@H]2CCCN2C[C@H](Cc2ccccc2)N2C[C@H](Cc3ccccc3)N(CCc3ccccc3)C(=O)C2=O)C1=O,-,-,-,-,-,0
Cc1ccccc1-n1c(-c2ccncc2)n[nH]c1=S,0,0,0,0,0,0
SMILES,PvdQ inh,CAL PDZ FP-1,DYRK1A inh,CAL PDZ FP-2,CDK5 inh,Tb MetRS inh
CCCn1cnc2cc(NCc3ccccn3)ccc21,0,-,0,0,0,0
Cn1cc([C@]2(O)C(=O)Nc3ccc(OC(F)(F)F)cc32)c2ccccc21,-,-,-,-,-,0
O=C(NCC1COc2ccccc2O1)c1ccccc1 (stereo unspecified),0,-,0,0,0,0
CCCCc1c(Cc2cccc(F)c2)ncn1CCc1ccccc1OC,-,-,-,-,-,0
O=C1CCCC2=C1C(c1ccc(Br)cc1)c1c([nH]c(=S)[nH]c1=O)N2 (stereo unspecified),0,0,0,0,0,0
Cc1ccc([C@H]2C[C@@H](O)[C@H](n3cc(C4CC4)nn3)CN2C(=O)c2cccs2)cc1,-,-,-,-,-,0
COc1cccc(NC(=O)CCS(=O)(=O)c2cccs2)c1,0,72,0,0,0,0
O=Cc1cn[nH]c1-c1cccc([N+](=O)[O-])c1,0,0,0,0,0,0
COc1ccc(Cn2c(=O)n(Cc3ccco3)c(=N)c3c4c(sc32)COC(C)(C)C4)cc1,0,59,0,0,0,0
CSCCC(C(=O)Nc1c(C)cccc1C)n1c(COc2ccc(C)cc2)nc2ccccc21 (stereo unspecified),-,-,-,-,-,0
COc1ccc(CNc2ccc(-c3ccc(OC)cc3)nn2)cc1,0,0,0,0,0,0
CC(=O)Nc1cc(OC(C)=O)c2nonc2c1OC(C)=O,0,0,-,0,0,28
CCCCNC(=O)c1nc(C2CCN(S(=O)(=O)c3ccc(C(F)(F)F)cc3)CC2)oc1-c1ccccc1,-,-,-,-,-,0
CCCCn1nnnc1C1(C)CCC(=O)N1CCCN1CCOCC1 (stereo unspecified),-,-,-,-,-,0
CC(C)C1Cc2c(sc3c2c(=O)n(-c2ccccc2)c2n[nH]c(=S)n32)CO1 (stereo unspecified),0,+,-,0,0,0
Cc1cc(O)cc(O)c1/C=N/NC(=O)c1ccc2c(c1)OCCO2,-,-,-,-,-,0
CC(=O)Nc1ccc(Oc2nc(-c3cccnc3)nc3sc4c(c23)CCCC4)cc1,0,67,0,0,0,0
COc1cc2[nH]c(=S)n(Cc3ccc(C)cc3)c(=O)c2cc1OC,0,40,0,0,0,0
O=C(NCc1ccccc1)c1cc(C2CCCN(C(=O)C3CCCCC3)C2)on1 (stereo unspecified),-,-,-,-,-,0
CCn1cnc2sc(C(=O)Oc3cccc(C)c3)c(C)c2c1=O,0,42,0,0,0,0
COC(=O)c1ccc(C2=NOC(C)(c3sc(-c4ccccc4)nc3C)C2)cc1 (stereo unspecified),0,45,0,0,0,0
